Here are results for eleven compounds from ChEMBL document CHEMBL1127856, “Synthesis and structure-activity studies on acidic amino acids and related diacids as NMDA receptor ligands” (J Med Chem, 1994).

Bounds are passed on as bounds.

In assay [1] the target is T1, Glutamate receptor ionotropic, AMPA (Rattus norvegicus, UniProt P19490+P19491+P19492+P19493). As to the kind of experiment: Tested in vitro for the concentration required to inhibit [3H]AMPA radioligand at EAA receptor sites in rat cortical membranes. The assay is classed as cell membranes. An outline of the steps:
(§1)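 Radioligand displacement ([3H]AMPA or [3H]CPP) in rat cortical membranes prepared by the Ransom and Stec method.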

Assay [2] has as its target Glutamate NMDA receptor. As to the kind of experiment: Tested in vitro for the concentration required to inhibit [3H]CPP radioligand at EAA receptor sites in rat cortical membranes. The assay is classed as cell membranes. An outline of the steps: as §1
The species entered for assay [3] is Rattus norvegicus. As to the kind of experiment: Effective concentration in vitro as electropharmacological activity in the rat cortical wedge preparation. The assay is classed as functional. An outline of the steps: (§2)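 Rat brain wedges (500 μm) containing cerebral cortex and corpus callosum, separated by a grease gap. The cortex side is perfused with Mg2+-free oxygenated Krebs buffer containing the compounds, and the callosum side with Mg2+- and Ca2+-free Krebs. DC potentials are recorded via Ag/AgCl electrodes. Agonists for antagonism: NMDA 10 μM, AMPA 5 μM, kainic acid 10 μM. Dose–response curves come from single experiments, each repeated at least twice.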

In assay [4] the target is Glutamate NMDA receptor. As to the kind of experiment: Stimulation of [3H]-MK-801 binding to EAA receptor sites in rat cortical membranes.
Assay [5] deals with Glutamate receptor ionotropic, AMPA (Rattus norvegicus) (UniProt P19491+P19492+P19493+P19490). As to the kind of experiment: Inhibition of [3H]AMPA radioligand at EAA receptor sites in rat cortical membranes at 100 uM concentration. The assay is classed as cell membranes. To be noted: Membrane. An outline of the steps:
as §1

In assay [6] the target is Glutamate NMDA receptor (Rattus norvegicus) (UniProt P35439+Q00959+Q00960+Q00961+Q62645+Q8VHN2+Q9R1M7). In words: Inhibition of [3H]CPP radioligand at EAA receptor sites in rat cortical membranes at 100 uM concentration. The assay is classed as cell membranes. To be noted: Membrane. An outline of the steps: as §1
For assay [7], the species on record is Rattus norvegicus. In words: Effective concentration in vitro as electropharmacological activity in the rat cortical wedge preparation; antagonist. The assay is classed as functional. An outline of the steps:
as §2

Assay [8] has as its target Glutamate receptor ionotropic, NMDA 2C (Rattus norvegicus) (UniProt Q00961). As to the kind of experiment: pKa was determined. The assay is classed as functional.
The target of assay [9] is T1, Glutamate receptor ionotropic, AMPA. In words: Tested in vitro for the concentration required to inhibit [3H]AMPA radioligand at AMPA receptor sites in rat cortical membranes. The assay is classed as cell membranes.

Chain of Glutamate receptor ionotropic, NMDA 2C (Rattus norvegicus) (Q00961 20-1237 limits assumed): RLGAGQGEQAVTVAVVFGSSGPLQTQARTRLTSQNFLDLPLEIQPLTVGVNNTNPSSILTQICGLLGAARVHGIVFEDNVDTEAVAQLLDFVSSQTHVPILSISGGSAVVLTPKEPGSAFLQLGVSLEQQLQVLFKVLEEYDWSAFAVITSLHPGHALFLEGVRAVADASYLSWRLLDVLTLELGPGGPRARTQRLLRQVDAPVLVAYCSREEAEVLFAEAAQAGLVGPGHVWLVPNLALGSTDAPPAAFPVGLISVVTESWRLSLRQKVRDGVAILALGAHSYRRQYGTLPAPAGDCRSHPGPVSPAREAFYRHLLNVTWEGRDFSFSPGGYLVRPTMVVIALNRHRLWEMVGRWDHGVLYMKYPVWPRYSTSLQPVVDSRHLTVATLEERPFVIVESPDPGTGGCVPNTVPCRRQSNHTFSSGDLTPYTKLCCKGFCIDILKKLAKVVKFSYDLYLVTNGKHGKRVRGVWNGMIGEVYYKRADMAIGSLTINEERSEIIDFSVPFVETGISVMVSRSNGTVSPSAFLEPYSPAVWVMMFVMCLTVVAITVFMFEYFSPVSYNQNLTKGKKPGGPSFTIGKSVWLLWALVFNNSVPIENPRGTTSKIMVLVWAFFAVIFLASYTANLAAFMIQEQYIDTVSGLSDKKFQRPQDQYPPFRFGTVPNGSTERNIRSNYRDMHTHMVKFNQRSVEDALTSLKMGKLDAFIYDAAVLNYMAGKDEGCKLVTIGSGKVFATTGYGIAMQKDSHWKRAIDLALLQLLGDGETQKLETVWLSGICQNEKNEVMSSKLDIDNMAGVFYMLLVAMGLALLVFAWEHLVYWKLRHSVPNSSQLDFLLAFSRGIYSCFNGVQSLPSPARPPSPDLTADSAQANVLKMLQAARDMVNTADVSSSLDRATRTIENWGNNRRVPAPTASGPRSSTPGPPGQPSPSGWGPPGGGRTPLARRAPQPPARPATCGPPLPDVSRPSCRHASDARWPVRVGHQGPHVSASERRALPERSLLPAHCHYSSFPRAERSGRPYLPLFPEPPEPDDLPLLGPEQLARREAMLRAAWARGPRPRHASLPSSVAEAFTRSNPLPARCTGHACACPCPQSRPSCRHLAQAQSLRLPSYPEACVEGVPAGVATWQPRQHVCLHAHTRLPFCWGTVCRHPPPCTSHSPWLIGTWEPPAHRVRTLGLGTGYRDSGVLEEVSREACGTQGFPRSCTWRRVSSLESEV

With `CNC(C(=O)O)c1c(C)o[nH]c1=O` (configuration not stated), the IC50 (in general, the concentration that inhibits the measured activity by half) in [1] is over 100 µM; in assay [2], 18.3 µM. In addition, the EC50 (in general, the midpoint of the concentration-response curve) in [3] was 70 µM; in [4], 50 µM.
Regarding `CC(C)(C)c1onc(O)c1CC(N)C(=O)O` (configuration not stated), the concentration for half-maximal inhibition (IC50) in [2] was over 100 µM. Moreover, the figures for the concentration giving a half-maximal response (EC50) in assay [3] and in assay [4] were 48 µM and over 100 µM, respectively.
With `NC(Cc1c(O)noc1CO)C(=O)O` (configuration not stated), the IC50 in assay [1] was 0.4 µM; in assay [2], over 100 µM. The EC50 in [3] was 110 µM; in [4], over 100 µM.
For the compound `COC(C(=O)O)c1c(O)noc1C` (configuration not stated), the IC50 in assay [1] and in assay [2] was over 100 µM throughout. Further, the values for the EC50 in [3] and in assay [4] were over 5000 µM and over 100 µM, respectively.
With `CC(C)(C)c1onc(O)c1C(N)C(=O)O` (configuration not stated), the IC50 in assay [1] and in assay [2] was over 100 µM each time. The inhibition (as a rule, the share of the control response that was lost under treatment) in assay [5] amounted to 8%; in assay [6], 25%. Further, the figures for the EC50 result in assay [7] and in [4] were “Antagonist” and over 100 µM, respectively.
`NC(C(=O)O)c1c(O)noc1CO` (configuration not stated) came in with an IC50 in [1] of over 100 µM. Moreover, the figures for the EC50 in [3] and in assay [4] were 8 µM and 5 µM, respectively.
The like results for `Cc1o[nH]c(=O)c1C(N)C(=O)O` (configuration not stated) were, in that order, over 100 µM, 4.3 µM and 0.45 µM.
As for `CSC(C(=O)O)c1c(O)noc1C` (configuration not stated), the IC50 in assay [1] and in [2] was over 100 µM each time. Besides, the concentration for a half-maximal effect (EC50) in assay [3] was over 5000 µM; in [4], over 100 µM.
Take `O=C(O)c1cccnc1C(=O)O` [QUINOLINIC ACID]: the IC50 in assay [1] and in assay [2] was over 100 µM each time. The compound also had a pKa in [8] of under 2. Also, in assay [3], the EC50 worked out at 1500 µM.
In the case of `NC1(C(=O)O)CCCCc2onc(O)c21` (configuration not stated), the half-maximal inhibitory concentration (IC50) in assay [1] and in [2] was over 100 µM each time. Also, the EC50 in [3] was 2500 µM; in [4], over 100 µM.
`NC(Cc1c(O)noc1CBr)C(=O)O` (configuration not stated) registered an IC50 in assay [9] of 0.03 µM. Also, the concentration for a half-maximal effect (EC50) is 13 µM in assay [3] and over 100 µM in assay [4].
